# NSD2 inh: NSD2 (human) methyltransferase inhibition; NSD2 peptide methylation, AlphaScreen, 120 min; inhibition, % at 12.5 µM; 0.54% of 310,000 active; AID 743445
# HCV NS3 hel inh: HCV NS3 helicase inhibition | inhibition, % at 10.9 µM | NS3 helicase DNA unwinding, Cy5 molecular beacon fluorescence | 0.56% of 290,000 active;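 active = inhibition above the mean of all tested compounds plus 3 SD, set per campaign, cut at about 35% in these data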;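 note: 0% = DMSO wells and 100% = thioflavine S control wells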
#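 System: NS3 helicase fragment of HCV / Schedule: 1 h at 25 °C / Control set: DMSO alone as 0% and 110 µM thioflavine S as 100% / Reagent: Cy5/quencher beacon DNA duplex and ATP to start / Technique: Cy5 fluorescence / Replication: singlicate / Evaluation: % inhibition of end-to-start signal ratio versus controls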
# DNMT1 inh: blocks human DNA methyltransferase DNMT1. P26358. DNMT1 molecular beacon, Hinp1I cleavage, fluorescence. inhibition (reported as % activation of signal), % at 10 µM. 0.83% of 360,000 active
# Casp6 inh: caspase-6 (human) enzyme inhibition | purified caspase-6, Z-VEID-R110 cleavage fluorescence | inhibition, % at 12.5 µM | 0.53% of 350,000 active;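 active = mean inhibition across replicates at least about 35%, with every replicate also reaching that limit, limit read from the data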;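 note: 0% = median of neutral control wells and 100% = no fluorescence left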
# Beacon interf DR: counter-screen for DNMT1 inhibitors: spectral interference, dose response; AID 602382; 200 tested, under 10 active; molecular beacon fluorescence; shares compounds with DNMT1 inh; IC50, µM; call rule not given here
# DNMT1 confirm: confirmation of human DNMT1 inhibitors; inhibition, % at 10 µM; DNMT1 molecular beacon HinP1I cleavage, fluorescence; 8% of 2,300 active; AID 602385; shares compounds with DNMT1 inh;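 active = average inhibition of at least 30% in the single-concentration confirmation test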
# Beacon interf: counter-screen for DNMT1 inhibitors: spectral interference; DNMT1 molecular beacon spectral interference counterscreen, fluorescence 485/520; activation (fluorescence interference), % at 10 µM; shares compounds with DNMT1 inh; 1% of 2,300 active;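 active = activation of at least 30% at 10 µM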;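 note: DNMT1 catalytic domain with a HinP1I cleavage step and a FAM/dabcyl DNA beacon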
# Starred values were filed as active, the others as inactive; / = no result given. Sampled rows, rich in hits. Any-hit rate of the full collection: about 1.5%. Cut-off read from the data, not from the text of the source, unless noted: active = inhibition above about 50%; inactive = the rest.
SMILES,NSD2 inh,HCV NS3 hel inh,DNMT1 inh,Casp6 inh,DNMT1 confirm,Beacon interf,others
COc1ccccc1/C=C/C=c1\sc2nc(=O)c(Cc3ccccc3)nn2c1=O,2,13,93*,6,11,-1,
CC(/C=C1\SC(=S)N(NC(=O)c2ccccc2C)C1=O)=C\c1ccccc1,-1,10,-3,/,/,/,
CO[C@@H]1CC[C@@H]2CCN(C)C(=O)CCCN(C)C(=O)c3cccc(C#N)c3OC[C@H]1O2,/,/,/,3,/,/,
CCOC(=O)/C=c1\s/c(=C\c2ccc3cc(OC)ccc3c2)c(=O)n1CC(=O)NCC1CCCO1 (stereo not drawn),/,10,58*,/,7,-1,
O=C(CSc1nnnn1-c1ccccc1)NC(=O)NCc1ccco1,3,7,68*,/,0,-1,
CCOc1cc(/C=C2/NC(=S)NC2=O)ccc1OCc1ccc([N+](=O)[O-])cc1,-4,6,52*,/,3,9,
C[C@H](CO)N1C[C@H](C)[C@@H](CN(C)CC2CCCC2)Oc2ncc(Br)cc2C1=O,/,/,/,-1,/,/,
Oc1cccc(/C=N/Nc2cc(N3CCOCC3)nc(N3CCOCC3)n2)c1,23,-19,-32,/,/,/,
N#Cc1cccc(-c2ccc3c(c2)[C@@H]2[C@@H](CCN2C(=O)C2CCCCC2)[C@@H](CO)N3)c1,/,/,/,-2,/,/,
O=C(O)Cc1cn(Cc2ccc(F)cc2)c2ccccc12,3,2,3,2,/,/,
Cc1nc2c(ccc3c2ccc2nc(C)sc23)s1,4,13,/,/,/,/,
CC(=O)N(C)C[C@@H]1Oc2ncc(C3=CCCC3)cc2C(=O)N([C@@H](C)CO)C[C@@H]1C,/,/,/,-4,/,/,
O=C(CNC(=O)Cc1ccccc1)NCC(=O)OCc1ccccc1,16,6,68*,/,0,3,
CN1CCN(c2ccc(CNC(=O)c3ccc(-c4cnn(C)c4)c4ccoc34)cc2)CC1,15,/,0,-11,/,/,
COc1ccc(CCNc2ccc(C(CC(N)=O)NC(=O)Cc3ccc(Br)cc3)cc2[N+](=O)[O-])cc1 (stereo not drawn),/,/,55*,-5,-1,-4,
Cc1c(NC2=NC3(CCCCC3)Cc3ccccc32)c(=O)n(C)n1-c1ccccc1,/,-1,83*,/,-1,-2,
Cc1ccc(C(=O)OCc2nnc(-c3ccccc3)o2)s1,-1,/,5,1,/,/,
O=C(/C=C/c1ccc(Br)cc1)NC(=S)Nc1ccc(S(=O)(=O)Nc2nccs2)cc1,-1,2,86*,/,67*,-2,Beacon interf DR=>99
NC(=S)N/N=C/c1coc2c(ccc3ccccc32)c1=O,0,-3,55*,/,2,-7,
COc1ccc(-c2cc(C(=O)Nc3cc(Cl)ccc3O)no2)cc1,2,-11,54*,-1,1,7,
C=CCN1C(=O)/C(=C2/Sc3ccccc3N2CCCS(=O)(=O)O)SC1=S,6,27,67*,/,3,1,
O=C(C[C@@H]1C/C=C\C[C@@H](Cc2ccc(F)cc2)C(=O)OC[C@@H](Cc2ccccc2)NC1=O)N[C@H](CO)Cc1ccccc1,/,/,68*,3,3,0,
COc1ccc2c3c([nH]c2c1)[C@H](CO)N(C(=O)Nc1ccc(F)cc1)CC31CCN(C(=O)Nc2ccc3c(c2)OCO3)CC1,/,/,/,-3,/,/,
COc1cccc2cc(-c3cc(=O)oc4cc(C)c(OCC(C)=O)cc34)oc12,2,24,63*,-2,1,-2,
CC1CCCN(C(=O)c2ccc3c(=O)n4nc(Nc5ccccc5)sc4nc3c2)C1 (stereo not drawn),-2,/,2,-1,/,/,
COc1cc(C(=O)Nc2nc(-c3ccc(Cl)cc3)c(C)s2)ccc1OCC(=O)Nc1ccc(F)cc1,2,14,25,/,/,/,
Cc1nc(SCC(=O)Nc2nc3ccccc3s2)c(C#N)c(C)c1C,-4,1,0,-3,/,/,
